Source: ChEMBL document CHEMBL4196055, “Synthesis and biological evaluation of α-santonin derivatives as anti-hepatoma agents” (Eur J Med Chem, 2018)

Tests used:
[1] = Antiproliferative activity against human QSG7701 cells after 24 hrs by CCK-8 assay; format: cell-based; settings: QSG7701, 24 h
In short: (§1)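 Cells in 10% FBS medium with penicillin/streptomycin at 37 °C, 5% CO2; HepG-2 in DMEM, QGY-7703, SMMC-7721 and QSG-7701 in RPMI 1640. Seeded 2 × 10^5 cells/well, grown 24 h, then exposed to five concentrations of compound or 1% DMSO vehicle for 24 h. CCK-8 added for 1 h, absorbance read at 450 nm; IC50 derived from the 5-dose data.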

HepG2 [2] = assay: Antiproliferative activity against human HepG2 cells after 24 hrs by CCK-8 assay; format: functional, cell-based; settings: HepG2, 24 h; in short: as §1
HepG2 [3] = assay: Antiproliferative activity against human HepG2 cells at 10 uM after 24 hrs by CCK-8 assay relative to control; format: functional
In short: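 HepG-2 grown in DMEM with 10% FBS and penicillin/streptomycin (37 °C, 5% CO2). Seeded 2 × 10^5 cells/well for 24 h, then given a single 10 μM dose or 1% DMSO vehicle for 24 h. CCK-8 reagent for 1 h, A450 read, and percent inhibition calculated against untreated control cells.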

QGY-7703 = assay: Antiproliferative activity against human QGY7703 cells after 24 hrs by CCK-8 assay; format: functional, cell-based; settings: QGY-7703, 24 h; in short: as §1
SMMC-7721 = assay: Antiproliferative activity against human SMMC7721 cells after 24 hrs by CCK-8 assay; format: functional, cell-based; settings: SMMC-7721, 24 h; in short: as §1

SMILES | IC50 (HepG2 [2]) [µM] | IC50 (SMMC-7721) [µM] | IC50 [1] [µM] | Activity (HepG2 [3]) [%] | IC50 (QGY-7703) [µM]
C=C1C(=O)O[C@@H]2C3=C(C)[C@@H](OC(=O)/C=C/c4ccc(F)cc4)CC3[C@](C)(OC(C)=O)CC[C@@H]12 (stereo partly drawn) | 9.98 | 5.8 | > 100 | 67.53 | 12.2
C=C1C(=O)O[C@@H]2C3=C(C)[C@@H](OC(=O)/C=C/c4ccc(C#N)cc4)CC3[C@](C)(OC(C)=O)CC[C@@H]12 (stereo partly drawn) | – | – | – | 48.53 | –
C=C1C(=O)O[C@@H]2C3=C(C)[C@@H](OC(=O)/C=C/c4ccc(OC)cc4)CC3[C@](C)(OC(C)=O)CC[C@@H]12 (stereo partly drawn) | 12.1 | 5.41 | > 100 | 61.14 | 11.8
C=C1C(=O)O[C@@H]2C3=C(C)[C@@H](OC(=O)/C=C/c4ccc(C)cc4)CC3[C@](C)(OC(C)=O)CC[C@@H]12 (stereo partly drawn) | 8.67 | 5.06 | > 100 | 72.03 | 10.6
C=C1C(=O)O[C@@H]2C3=C(C)[C@@H](OC(=O)/C=C/c4ccc(OCC)cc4)CC3[C@](C)(OC(C)=O)CC[C@@H]12 (stereo partly drawn) | – | – | – | 49.75 | –
C=C1C(=O)O[C@@H]2C3=C(C)[C@@H](OC(=O)/C=C/c4ccc(SC)cc4)CC3[C@](C)(OC(C)=O)CC[C@@H]12 (stereo partly drawn) | – | – | – | 36.24 | –
C=C1C(=O)O[C@@H]2C3=C(C)[C@@H](OC(=O)c4ccc(OC(F)(F)F)cc4)CC3[C@](C)(OC(C)=O)CC[C@@H]12 (stereo partly drawn) | 7.54 | 6.1 | 36.8 | 69.25 | 11.3
C=C1C(=O)O[C@@H]2C3=C(C)[C@@H](OC(=O)/C=C/c4ccc(Br)cc4)CC3[C@](C)(OC(C)=O)CC[C@@H]12 (stereo partly drawn) | 11.7 | 6.09 | 91.3 | 61.39 | 8.91

Continued, in another order:

IC50 (HepG2 [2]) [µM] | IC50 (SMMC-7721) [µM] | SMILES | IC50 [1] [µM] | Activity (HepG2 [3]) [%] | IC50 (QGY-7703) [µM]
10.1 | 6.52 | C=C1C(=O)O[C@@H]2C3=C(C)[C@@H](OC(=O)c4ccc(CCC)cc4)CC3[C@](C)(OC(C)=O)CC[C@@H]12 (stereo partly drawn) | 34.3 | 62.47 | 8.33
9.14 | 6.7 | C=C1C(=O)O[C@@H]2C3=C(C)[C@@H](OC(=O)c4ccc(C#N)cc4)CC3[C@](C)(OC(C)=O)CC[C@@H]12 (stereo partly drawn) | > 100 | 62.58 | 22.8
8.52 | 6.49 | C=C1C(=O)O[C@@H]2C3=C(C)[C@@H](OC(=O)c4ccc(C)cc4)CC3[C@](C)(OC(C)=O)CC[C@@H]12 (stereo partly drawn) | > 100 | 58.47 | 12.2
10.3 | 7.46 | C=C1C(=O)O[C@@H]2C3=C(C)[C@@H](OC(=O)c4ccc(CCCC)cc4)CC3[C@](C)(OC(C)=O)CC[C@@H]12 (stereo partly drawn) | 45.1 | 67.53 | 7.2
5.63 | 5.49 | C=C1C(=O)O[C@@H]2C3=C(C)[C@@H](OC(=O)c4ccc(C(F)(F)F)cc4)CC3[C@](C)(OC(C)=O)CC[C@@H]12 (stereo partly drawn) | 41.1 | 72.42 | 5.64
10.8 | 18.7 | C=C1C(=O)O[C@@H]2C3=C(C)[C@@H](OC(=O)c4ccc(CCCCC)cc4)CC3[C@](C)(OC(C)=O)CC[C@@H]12 (stereo partly drawn) | 38.5 | 58.08 | 7.19
